pIC50: −log10 of the molar value. Calls of active or inactive are those of the source. The calls are words filed in the database; no cut-off is given here.
Tests used:
[1] = tested on: MCF7; experiment: Antiproliferative activity against human MCF7 cells after 24 hrs of drug exposure followed by irradiation at 366 nanometer for 20 mins and subsequent incubation of 72 hrs in drug free media; type: functional, cell-based; conditions: MCF7, light or radiation study
Outline: (§1)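 Cells grown in MEM with 10% FCS at 37 °C, 5% CO2. Seeded for 48 h (HT-29) or 72 h (MCF-7) before drug. Graded concentrations were tested in six replicates. Continuous runs lasted 72 h (HT-29) or 96 h (MCF-7). Short runs used 24 h drug, then drug-free medium, optionally irradiated 20 min at 366 nm (4 W lamp, 5 cm). Biomass read by crystal violet. IC50 is the mean of ≥2 independent experiments.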

[2] = tested on: DNA; experiment: Binding affinity to calf thymus DNA assessed as change in melting temperature at concentration of 0.1 [compound]/[DNA]; type: nucleic-acid assay; conditions: Bos taurus
Outline: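 CT DNA at 200 µM nucleotide with compound at 20 µM in 10 mM phosphate buffer, pH 7.2, 1% DMSO. Melting followed at 260 nm in 1 °C steps. Tm taken as the midpoint from first-derivative curves. ΔTm accurate within ±1 °C.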

[3] = tested on: MCF7; experiment: Antiproliferative activity against human MCF7 cells after 96 hrs by crystal violet staining; type: functional, cell-based; conditions: MCF7, 96 h; outline: as §1
[4] = tested on: MCF7; experiment: Antiproliferative activity against human MCF7 cells after 24 hrs of drug exposure followed by 72 hrs incubation in drug free media; type: functional, cell-based; outline: as §1
[5] = tested on: Escherichia coli; experiment: Induction of photocleave of Escherichia coli pBR322 DNA after irradiation for 2 hrs at 265 nanometer; conditions: in the assay text read “365 nanometer” for “265 nanometer”
Outline: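 pBR322 supercoiled plasmid (0.25 µg) in Tris–HCl pH 7.5 with compound at 50 µM (DMSO stock). Irradiated 2 h at 365 nm (8 W, 10 cm). Run on 1% agarose, ethidium bromide stain. Nicked/linear DNA quantified as percentage of total, mean of two experiments.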

[6] = tested on: HeLa; experiment: Reduction of topoisomerase 2alpha protein level in human HeLa cells by Western blotting; type: functional, cell-based
[7] = tested on: HT-29; experiment: Antiproliferative activity against human HT29 cells after 72 hrs by crystal violet staining; type: functional, cell-based; conditions: HT-29, 72 h; outline: as §1
[8] = tested on: HT-29; experiment: Antiproliferative activity against human HT29 cells after 24 hrs of drug exposure followed by 48 hrs incubation in drug free media; type: functional, cell-based; outline: as §1
[9] = tested on: HT-29; experiment: Antiproliferative activity against human HT29 cells after 24 hrs of drug exposure followed by irradiation at 366 nanometer for 20 mins and subsequent incubation of 48 hrs in drug free media; type: functional, cell-based; conditions: HT-29, light or radiation study; outline: as §1
[10] = tested on: DNA; experiment: Binding affinity to calf thymus DNA assessed as decrease in helical B conformation at 245 nanometer wavelength by circular dichroism; type: nucleic-acid assay; conditions: Bos taurus
Outline: (§2)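 CD spectra of CT DNA (200 µM nucleotide) after 60 min incubation with 20 µM compound. Recorded after equilibration, when ellipticity no longer changed. DNA concentration set by ε260 = 6600 M^-1 cm^-1.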

[11] = tested on: DNA; experiment: Binding affinity to calf thymus DNA assessed as increase in base stacking at 275 nanometer wavelength by circular dichroism; type: nucleic-acid assay; conditions: Bos taurus; outline: as §2

Row | Structure (SMILES) | pIC50 [1] | ΔTm [2] | pIC50 [3] | pIC50 [4] | Activity [5] | pIC50 [7] | pIC50 [8] | pIC50 [9] | Activity [10] | Activity [11] | Activity [6]
1 | CCSc1ccc2c3c(cccc13)C(=O)N(CCN(C)C)C2=O | 5.37 | 8 °C | 5.36 | 5.35 | Active | 5.72 | 5.66 | 5.60 | Active | Active | Active
2 | CN(C)CCN1C(=O)c2cccc3cccc(c23)C1=O | 4.95 | 6 °C | 5.35 | 4.94 | Active | 5.46 | 5.14 | 5.28 | – | – | Active
3 | CCCCSc1ccc2c3c(cccc13)C(=O)N(CCN(C)C)C2=O | 5.40 | 8 °C | 5.59 | 5.24 | Active | 5.34 | 5.37 | 5.52 | Active | Active | inactive
4 | CCSc1ccc2c3c(cccc13)C(=O)N(CCS)C2=O | < 4.30 | 2 °C | < 4.30 | < 4.30 | Active | – | < 4.30 | < 4.30 | – | – | –
5 | CN(C)CCN1C(=O)c2cccc3c(Sc4ccccc4N)ccc(c23)C1=O | 5.31 | 9 °C | 5.59 | 5.32 | Active | 5.54 | 5.55 | 5.55 | Active | – | Active

Further molecules by rising pIC50 [1], results first:

Row | pIC50 [1] | ΔTm [2] | pIC50 [3] | pIC50 [4] | Activity [5] | pIC50 [7] | pIC50 [8] | pIC50 [9] | Activity [10] | Activity [11] | Structure (SMILES) | Activity [6]
6 | 5.62 | 3 °C | 5.57 | 5.14 | Active | 5.36 | 5.26 | 5.74 | – | – | CN(C)CCN1C(=O)c2cccc3c(Sc4nc5ccccc5s4)ccc(c23)C1=O | Active
7 | 5.77 | 7 °C | 5.47 | 5.17 | Active | 5.39 | 5.32 | 5.89 | Active | Active | CN(C)CCN1C(=O)c2cccc3c(SCc4ccccc4)ccc(c23)C1=O | inactive
8 | 6.74 | – | 6.70 | 6.77 | – | 6.21 | 6.64 | 6.68 | – | – | CN(C)CCN1C(=O)c2cccc3c2c(cc2c4ccccc4sc32)C1=O | Active
